Test results from ChEMBL document CHEMBL3745632, “Development of a novel sulfonate ester-based prodrug strategy” (Bioorg Med Chem Lett, 2016).
Each block holds one molecule with its values, some of them ahead of it.

Tests used:
[1] = Drug metabolism in HEPES buffer assessed as aeromonas proteolytica aminopeptidase-mediated 4-chlorophenol formation at 200 uM by spectrophotometry; format: ADME; conditions: vibrio proteolyticus
Summary of the method: (§1)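 Each substrate (50 or 200 μM) was incubated with AAP (1.05 units/mL) in 50 mM HEPES (pH 8.0) containing 2% DMSO for varying periods. Release of the corresponding phenol was monitored over time.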

[2] = Drug metabolism in HEPES buffer assessed as aeromonas proteolytica aminopeptidase-mediated Isothiazolidine 1,1-dioxide formation at 200 uM by spectrophotometry; format: ADME; conditions: vibrio proteolyticus
[3] = Dissociation constant, pKa of the compound; format: physicochemical
[4] = Drug level in HEPES buffer treated with 2 mM (S)-2-methylquinolin-8-yl 3-(2-amino-4-methylpentanamido)propane-1-sulfonate for 12 hrs in presence of aeromonas proteolytica aminopeptidase by spectrophotometry; format: ADME; conditions: vibrio proteolyticus
Serum [5] = test: Drug level in human serum treated with 5 mM (S)-2-methylquinolin-8-yl 3-(2-amino-4-methylpentanamido)propane-1-sulfonate after 24 hrs by HPLC analysis; format: ADME, cell-free
[6] = Drug level in HEPES buffer treated with 50 uM (S)-2-methylquinolin-8-yl 3-(2-amino-4-methylpentanamido)propane-1-sulfonate in presence of aeromonas proteolytica aminopeptidase by spectrophotometry; format: ADME; conditions: vibrio proteolyticus; summary of the method: as §1
[7] = Retention time of compound by HPLC analysis; format: physicochemical
[8] = Drug metabolism in HEPES buffer assessed as aeromonas proteolytica aminopeptidase-mediated compound hydrolysis at 2 mM by spectrophotometry; format: ADME; conditions: vibrio proteolyticus, 2000 µM
[9] = Drug level in HEPES buffer treated with 200 uM (S)-4-chlorophenyl 3-(2-amino-4-methylpentanamido)propane-1-sulfonate in presence of aeromonas proteolytica aminopeptidase by spectrophotometry; format: ADME; conditions: vibrio proteolyticus
Summary of the method: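 Compound at 200 μM incubated for a given period with Aeromonas proteolytica aminopeptidase (1.05 units/mL) in 50 mM HEPES, pH 8.0, containing 2% DMSO. Liberation of the corresponding phenol was followed over time to evaluate the intramolecular cyclization rate k₂.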

[10] = Drug level in HEPES buffer treated with 200 uM (S)-4-(trifluoromethyl)phenyl 3-(2-amino-4-methylpentanamido)propane-1-sulfonate in presence of aeromonas proteolytica aminopeptidase by spectrophotometry; format: ADME; conditions: vibrio proteolyticus; summary of the method: as §1
[11] = Drug level in HEPES buffer treated with 200 uM (S)-4-sulfamoylphenyl 3-(2-amino-4-methylpentanamido)propane-1-sulfonate in presence of aeromonas proteolytica aminopeptidase by spectrophotometry; format: ADME; conditions: vibrio proteolyticus; summary of the method: as §1
[12] = Inhibition of aeromonas proteolytica aminopeptidase at 5 uM incubated at pH 8 and 30 degC followed by addition of 50 uM L-leucine-p-nitroanilide substrate by spectrophotometry; conditions: vibrio proteolyticus, pH 8, 5 µM
Summary of the method: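 The prodrug (5 μM) was preincubated with AAP (0.02 units/mL) at pH 8.0 and 30 °C for set times in 10 mM HEPES (pH 8.0) containing 2% DMSO. L-leucine-p-nitroanilide (50 μM) was then added, and its hydrolysis was followed at 25 °C by ΔAbs405 from released p-nitroaniline (ε405 = 10300). In the control, the prodrug was preincubated without enzyme, and AAP was added together with the substrate.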

[13] = Drug metabolism in HEPES buffer assessed as aeromonas proteolytica aminopeptidase-mediated 5-chloroquinolin-8-yl 3-chloropropane-1-sulfonate formation at 2 mM after 12 hrs by spectrophotometry; format: ADME; conditions: vibrio proteolyticus, 2000 µM
[14] = Drug metabolism in HEPES buffer assessed as aeromonas proteolytica aminopeptidase-mediated 5-chloroquinolin-8-yl 4-chlorobutane-1-sulfonate formation at 2 mM after 12 hrs by spectrophotometry; format: ADME; conditions: vibrio proteolyticus, 2000 µM
[15] = Metabolic stability in human serum assessed as compound decomposed at 5 mM after 24 hrs by HPLC analysis; format: ADME; conditions: read-out: Drug metabolism
[16] = Drug metabolism in HEPES buffer assessed as aeromonas proteolytica aminopeptidase-mediated 2-methylquinolin-8-ol formation at 2 mM after 12 hrs by spectrophotometry; format: ADME; conditions: vibrio proteolyticus, 2000 µM
[17] = Drug metabolism in HEPES buffer assessed as aeromonas proteolytica aminopeptidase-mediated Isothiazolidine 1,1-dioxide formation at 2 mM after 12 hrs by spectrophotometry; format: ADME; conditions: vibrio proteolyticus, 2000 µM
[18] = Drug metabolism in HEPES buffer assessed as aeromonas proteolytica aminopeptidase-mediated 2-methylquinolin-8-ol formation at 50 uM by spectrophotometry; format: ADME; conditions: vibrio proteolyticus; summary of the method: as §1
[19] = Drug metabolism in HEPES buffer assessed as aeromonas proteolytica aminopeptidase-mediated Isothiazolidine 1,1-dioxide formation at 50 uM by spectrophotometry; format: ADME; conditions: vibrio proteolyticus
Serum [20] = test: Drug metabolism in human serum assessed as 2-methylquinolin-8-ol formation at 5 mM after 24 hrs by HPLC analysis; format: ADME, cell-free; conditions: 5000 µM
Serum [21] = test: Drug metabolism in human serum assessed as 2-methylquinolin-8-yl 3-aminopropane-1-sulfonate formation at 5 mM after 24 hrs by HPLC analysis; format: ADME, cell-free; conditions: 5000 µM
[22] = Drug metabolism in CD1 mouse S9 fraction assessed as 2-methylquinolin-8-yl 3-aminopropane-1-sulfonate formation at 5 mM after 3 hrs by HPLC analysis; format: ADME, Liver; conditions: s9, 3 h, 5000 µM
[23] = Drug metabolism in HEPES buffer assessed as aeromonas proteolytica aminopeptidase-mediated compound hydrolysis at 1.3 mM by spectrophotometry; format: ADME; conditions: vibrio proteolyticus, 1300 µM
[24] = Drug metabolism in HEPES buffer assessed as aeromonas proteolytica aminopeptidase-mediated 4-(trifluoromethyl)phenol formation at 200 uM by spectrophotometry; format: ADME; conditions: vibrio proteolyticus; summary of the method: as §1
[25] = Inhibition of aeromonas proteolytica aminopeptidase using L-leucine-p-nitroanilide as substrate by spectrophotometry; design: species or system Vibrio proteolyticus
Serum [26] = test: Metabolic stability in human serum assessed as compound decomposed at 5 mM by HPLC analysis; format: ADME; conditions: 5000 µM
[27] = Metabolic stability in CD1 mouse liver S9 fraction assessed as compound remaining at 5 mM by HPLC analysis; format: ADME, subcellular; conditions: read-out: Stability
[28] = Drug metabolism in HEPES buffer assessed as aeromonas proteolytica aminopeptidase-mediated 4-hydroxybenzenesulfonamide formation at 200 uM by spectrophotometry; format: ADME; conditions: vibrio proteolyticus; summary of the method: as §1
Liver = test: Drug level in CD1 mouse liver S9 fraction treated with 5 mM (S)-2-methylquinolin-8-yl 3-(2-amino-4-methylpentanamido)propane-1-sulfonate after 3 hrs by HPLC analysis; format: ADME, subcellular; conditions: s9, 3 h

Drug metabolism [1]: metabolite_detected | Drug metabolism [2]: metabolite_detected | pKa [3]: 9.6
SMILES: CC(C)C[C@H](N)C(=O)NCCCS(=O)(=O)Oc1ccc(Cl)cc1

Drug metabolism [4]: metabolite_detected | Drug metabolism (Serum [5]): metabolite_detected | Drug metabolism [6]: metabolite_detected | Retention_time [7]: 4.6 min
SMILES: Cc1ccc2cccc(O)c2n1 [8-HYDROXY QUINALDINE]

Drug metabolism [8]: metabolite_detected
SMILES: Cc1ccc2cccc(OS(=O)(=O)CCCCNC(=O)[C@@H](N)CC(C)C)c2n1

Drug metabolism [4]: metabolite_detected | Drug metabolism [6]: metabolite_detected | Drug metabolism [9]: metabolite_detected | Drug metabolism [10]: metabolite_detected | Drug metabolism [11]: metabolite_detected
SMILES: O=S1(=O)CCCN1

inhibition (INH) [12]: Active
SMILES: CC(C)C[C@H](N)C(=O)NCCCS(=O)(=O)Oc1ccc(Cl)c2cccnc12

Drug metabolism [13]: metabolite_notdetected | Drug metabolism [14]: metabolite_notdetected | metabolised at 24 h, 5000 µM [15]: 35% | Drug metabolism [16]: metabolite_detected | Drug metabolism [17]: metabolite_detected | Drug metabolism [18]: metabolite_detected | Drug metabolism [19]: metabolite_detected | pKa [3]: 10.9 | Drug metabolism (Serum [20]): metabolite_detected | Drug metabolism (Serum [21]): metabolite_detected | Drug metabolism [22]: metabolite_detected | Retention_time [7]: 21 min
SMILES: Cc1ccc2cccc(OS(=O)(=O)CCCNC(=O)[C@@H](N)CC(C)C)c2n1

Drug metabolism [23]: metabolite_detected
SMILES: Cc1ccc2cccc(OS(=O)(=O)CCNC(=O)[C@@H](N)CC(C)C)c2n1

SMILES: Oc1ccc(Cl)cc1 [PARACHLOROPHENOL]
Drug metabolism [9]: metabolite_detected

Drug metabolism [24]: metabolite_detected | Drug metabolism [2]: metabolite_detected | pKa [3]: 8.9
SMILES: CC(C)C[C@H](N)C(=O)NCCCS(=O)(=O)Oc1ccc(C(F)(F)F)cc1

Ki [25]: 190 nM
SMILES: Oc1ccc(Cl)c2cccnc12 [CLOXYQUIN]

Stability (Serum [26]): Stable | remaining [27]: 88% | Retention_time [7]: 17.5 min
SMILES: Cc1ccc2cccc(OS(=O)(=O)CCCN=[N+]=[N-])c2n1

Drug metabolism [28]: metabolite_detected | Drug metabolism [2]: metabolite_detected | pKa [3]: 8.3
SMILES: CC(C)C[C@H](N)C(=O)NCCCS(=O)(=O)Oc1ccc(S(N)(=O)=O)cc1

inhibition (INH) [12]: Active
SMILES: CC(C)C[C@H](N)C(=O)NCCCCS(=O)(=O)Oc1ccc(Cl)c2cccnc12

Drug metabolism [11]: metabolite_detected
SMILES: NS(=O)(=O)c1ccc(O)cc1

Drug metabolism (Serum [5]): metabolite_detected | Drug metabolism (Liver): metabolite_detected | Retention_time [7]: 6.5 min
SMILES: Cc1ccc2cccc(OS(=O)(=O)CCCN)c2n1

Drug metabolism [10]: metabolite_detected
SMILES: Oc1ccc(C(F)(F)F)cc1
